Shown are actives, neighbours in structure and some others; about 3.8% of the full set was active somewhere.
OX1R antag-1: blocks the human orexin 1 receptor | O43613 | CHO/OX1R cells, Fluo-8 calcium fluorescence, orexin A | inhibition, % at 5 µM | hit rate 0.43% among 330,000;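 active = inhibition above its plate's threshold, mean inhibition of all tested compounds on the plate plus 3 SD, cut at about 37% in these data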;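 also: 0% = orexin A challenge wells and 100% = SB-334867-A antagonist wells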
MPTP block: blocks calcium-induced mitochondrial swelling | isolated mouse mitochondria, Ca2+ swelling absorbance, 30 min | inhibition, % at 10 µM | hit rate 1.4% among 360,000 | AID 602449;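 active = inhibition of 50% or more, scaled per plate between neutral and stimulator controls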;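 also: 0% = DMSO wells given calcium and 100% = 1 mM EGTA wells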
CHO parental Ca: signal in parental CHO cells, OX1R antagonist counter-screen. hit rate 0.63% among 330,000. parental CHO-K1, ATP-induced calcium, Fluo-8 fluorescence. inhibition, % at 5.6 µM. AID 463079;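 active = inhibition above that plate's mean sample inhibition plus 3 SD, cut at about 26% in these data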;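 also: 0% = ATP-challenged DMSO wells and 100% = DMSO wells without ATP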
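material = parental CHO cells | also added = ATP as calcium-mobilizing challenge | dosing = single point at 5.6 µM | detection = intracellular calcium via Fluo-8 no-wash fluorescent dye | read-out = % inhibition | benchmarks = low control ATP plus DMSO, high control DMSO only | repeats = one well per compound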
OX1R antag-2: blocks the human orexin 1 receptor; AID 485270; OX1R-expressing cells, FRET antagonist read-out; hit rate 1.8% among 330,000; inhibition, % at 6.6 µM; in the data active = inhibition mostly above about 38%, no sharp cut-off; inactive = mostly below about 40%;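 also: 0% = agonist challenge alone and 100% = reference antagonist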
GPR7 antag: human neuropeptides B/W receptor 1 antagonism | P48145 | GPR7-expressing cells, fluorescence antagonist assay | inhibition, % at 4.4 µM | hit rate 1.1% among 290,000 | AID 1861; in the data active = inhibition above about 16%, passing the limit was not always enough;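 also: cells stimulated with the agonist NPW; 0% = agonist with vehicle and 100% = vehicle without agonist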
Target sequence (P48145 whole entry, looked up): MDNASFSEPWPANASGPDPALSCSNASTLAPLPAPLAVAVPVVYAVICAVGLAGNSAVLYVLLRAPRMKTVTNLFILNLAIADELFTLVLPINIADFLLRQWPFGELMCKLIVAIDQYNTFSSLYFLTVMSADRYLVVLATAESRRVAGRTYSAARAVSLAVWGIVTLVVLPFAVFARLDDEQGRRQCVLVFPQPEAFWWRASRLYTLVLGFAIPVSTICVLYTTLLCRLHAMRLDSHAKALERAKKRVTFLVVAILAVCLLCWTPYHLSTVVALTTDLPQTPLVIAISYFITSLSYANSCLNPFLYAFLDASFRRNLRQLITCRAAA
* = called active by the depositor; x = no result given.

SMILES | OX1R antag-1 | MPTP block | CHO parental Ca | OX1R antag-2 | GPR7 antag
O=[N+]([O-])c1ccc(N2CCOCC2)cc1O | -5.4 | 1.8 | -11.3 | 42.4* | 9.8
O=C(NC(=S)NCc1ccccc1)c1cccc(Cl)c1 | 4.9 | 1.5 | 0.2 | -7.2 | -7.9
CC(C)[C@@H]1CC2=C(C(=O)OC(C)(C)O2)[C@H](CCc2ccccc2)O1 | x | 0.5 | x | x | x
CC(c1ccco1)N(C(=O)c1ccccc1NS(=O)(=O)c1ccc(Cl)cc1)c1ccccn1 (stereo not given) | -2.9 | 23.3 | -11.8 | 32.1 | -2.8
CCOC(=O)c1c(-c2cccs2)csc1NC(=O)CN(CC)CC | -34.7 | 8.8 | -23.2 | 9.3 | -10.5
O=C(COC(=O)c1ccc([N+](=O)[O-])o1)NCCc1ccccc1 | 6.4 | -0.6 | -5.0 | 31.5* | x
Cc1cccc(NC(=O)COC(=O)c2nn(C)c(=O)c3ccccc23)c1C | -9.3 | 0.1 | -3.4 | 2.5 | x
Cc1ccc(C(C)C)cc1S(=O)(=O)NC1CC(C)(C)NC(C)(C)C1 | -2.4 | 3.5 | 3.7 | 9.3 | 9.2
Cc1[nH]c2ccccc2c1/C=N/NC(=O)c1cc(-c2ccccc2)n[nH]1 | 30.2 | -3.8 | 6.7 | 70.0* | 2.9
O=C(COc1ccccc1Cl)c1ccc2c(c1)CCCC2 | -28.0 | -0.1 | 28.3* | 22.8 | -5.1
O=C(COc1ccc(F)cc1Cl)Nc1cccc(S(=O)(=O)N2CCCC2)c1 | 46.7* | -0.1 | 29.5 | -1.1 | x
CC(=O)c1cccc(NC(=O)Nc2nc(C)cc(C)n2)c1 | 0.3 | -0.6 | -1.3 | 58.7* | -5.6
Cc1ccc(C)c(NC(=O)[C@@H]2CCCN2S(=O)(=O)c2ccccc2F)c1 | 21.2 | 0.6 | -9.5 | 42.8* | x
CC(CCn1cccn1)NC(=O)c1cc(COc2ccc(F)cc2F)on1 (stereo not given) | -30.7 | -0.5 | -10.1 | 8.2 | 6.2
Cc1cc(C2=NNC(=NC3CC3)SC2)c(C)n1-c1c(C)n(C)n(-c2ccccc2)c1=O | -4.0 | 0.9 | -15.8 | 17.8 | -13.8
COC(=O)Nc1nn(-c2ccc(Cl)cc2)c(=O)c(C#N)c1C | -3.3 | -0.6 | 2.8 | 58.5* | -8.5
Cc1cccc(-c2ocnc2C(=O)Nc2ccccc2NC(=O)c2ccccn2)c1 | -25.7 | 1.1 | -11.9 | 65.7* | -20.5
COn1c(=O)c(-c2ccccc2)[n+]([O-])c2ccccc21 | -11.5 | 0.0 | -1.3 | 42.5* | 2.5
COc1cccc(-n2c(=O)c3c(C)c(C(=O)N(C)C)sc3n(CC(=O)NCC3CCCO3)c2=O)c1 (stereo not given) | -11.1 | 0.3 | 5.2 | 7.0 | 2.8
CC1(Cc2ccccc2C#N)C(=O)Nc2ccc(-c3ccccc3)cc21 (stereo not given) | x | 0.8 | x | x | x
COn1c(=O)c(-c2ccc(Cl)cc2)[n+]([O-])c2ccccc21 | -2.8 | -0.3 | -0.5 | 53.4* | -11.5
CC(=O)c1cccc(NC(=O)C2C3C=CC(C3=C(c3ccccc3)c3ccccc3)C2C(=O)O)c1 (stereo not given) | -11.5 | -0.3 | -11.2 | 14.0 | -5.2
CCOC(=O)N/N=C\C=C\c1ccc2c(c1)OCO2 | -4.8 | -0.5 | -16.4 | 17.6 | -4.2
CC(=Nc1ccc(O)cc1)c1sc2ccccc2c1O | 2.6 | 0.2 | 5.4 | 26.5 | -19.2
O=C1NC(=O)C(Cc2cccc(Oc3ccccc3)c2)S1 (stereo not given) | -14.3 | 2.5 | -4.9 | 44.0* | 4.8
SMILES | OX1R antag-1 | MPTP block | CHO parental Ca | OX1R antag-2 | GPR7 antag
Cc1[nH]c(C)c(S(=O)(=O)N2c3ccccc3CC2C)c1C(=O)N1CCCCC1 (stereo not given) | -7.1 | 1.6 | -10.0 | 21.6 | -1.1
COc1ccc(Cl)cc1N1C(=O)C2CCCN2C1c1ccc(F)c(F)c1 (stereo not given) | -15.6 | -0.9 | -27.0 | 10.0 | 16.4*
COc1cccc(NC(=O)C2CCCN(S(=O)(=O)c3cccc4cccnc34)C2)c1 (stereo not given) | 15.3 | -1.0 | -7.7 | 55.1* | -3.7
Cc1ccc(-n2nnnc2SCc2nnc(-c3ccccc3Br)o2)c(C)c1 | 62.8* | 2.3 | 25.3 | 44.4* | -8.1
Nc1[nH]n(-c2ccccc2)c(=O)c1N=Nc1ccc2ncsc2c1 | -3.2 | 4.0 | -11.9 | 53.0* | -9.7
Cc1ncc(CO)c(CO)c1OCC(O)CN1CCN(c2ccc(F)cc2)CC1 (stereo not given) | x | -1.7 | x | x | x
COc1cccc(-c2ccc(C3=CC(=O)CC(C)(C)C3=O)cc2)c1OC | x | -1.2 | x | x | x
C=C(C(=O)c1ccccc1)C(c1ccccc1)C(C)C(=O)c1ccccc1 (stereo not given) | -22.5 | 0.7 | 41.5* | 16.0 | -16.0
COc1ccc(CN(C)C(=O)c2cc(S(=O)(=O)NCc3ccccc3)ccc2C)c(OC)c1 | 9.9 | -1.2 | 0.8 | 33.1* | x
CC(=O)c1c(O)cc(O)cc1CC(=O)O | -7.1 | 4.2 | -11.5 | 1.3 | -12.3
CN(C)S(=O)(=O)c1ccc(N)c([N+](=O)[O-])c1 | x | -0.2 | x | x | -13.6
CC(=O)Nc1ccc(Nc2ncnc(N)c2[N+](=O)[O-])cc1 | -10.7 | 3.0 | -6.3 | 36.7* | -12.7
O=C(NCc1ccccc1)c1cc(C2CCCN(C(=O)c3ccc4c(c3)CCO4)C2)on1 (stereo not given) | x | -0.9 | x | x | x
CN(CCCC(=O)NCCc1ccccc1)S(=O)(=O)c1ccc([N+](=O)[O-])cc1 | -7.0 | -0.9 | -12.2 | 46.0* | 0.0
CC(=O)CC(=O)Nc1ncccn1 | -13.9 | 24.2 | -4.0 | 14.2 | -2.8
CCOC(=O)c1cnc2sc3c(n2c1=O)CCCC3 | 34.7 | 1.3 | 43.3* | 57.5 | 22.7
CC(C)CC1(C)NC(=O)N(CC(=O)Nc2ccc3c(c2)CCC3)C1=O (stereo not given) | -7.8 | 0.1 | -7.8 | 16.2 | -2.7
O=C(CNC(=O)c1ccccc1Cl)N/N=C/c1ccc([N+](=O)[O-])s1 | -24.5 | 1.5 | -3.5 | 51.1* | -3.6
COc1ccc(Cc2nc3ccc(C(=O)NC(C)Cc4ncccc4C)cc3o2)cc1OC (stereo not given) | -30.2 | -1.0 | -23.5 | 17.7 | -15.3
CCOc1ccccc1NC(=O)CCSc1nc2n[nH]c(C)c2c(=N)n1-c1ccccc1Cl | -21.3 | 5.7 | -25.3 | 52.8* | -4.4
CCCNC(=O)/C(C#N)=C1\N=C(NC(=O)c2ccco2)c2ccccc21 | -5.5 | -1.1 | -2.3 | 46.6* | 6.0
CCc1ccc(NC(=O)CCC(=O)c2ccc(C)cc2)cc1 | -2.4 | 0.4 | 31.5* | -12.4 | 20.4
CC(=O)NC(c1cc(Cl)c2ccccc2c1O)C(C)C (stereo not given) | 0.2 | 1.3 | -7.8 | 39.9* | x
COC(=O)c1ccc(CSc2nc3c(cnn3-c3ccccc3)c(=O)[nH]2)o1 | 11.1 | 1.4 | -15.8 | 54.6* | -19.5
Cc1ccc(C(=O)C(C)OC(=O)c2nc(Cl)ccc2Cl)cc1 (stereo not given) | -33.1 | -0.5 | -7.0 | 17.2 | -19.7
O=C(CSc1nc2ccccc2s1)NCc1ccc2c(c1)OCO2 | -12.6 | -6.4 | -0.9 | 44.4 | -9.3
O=C1c2ccccc2-c2nccnc21 | -8.0 | -0.6 | -3.7 | 110.6* | 4.1
Cc1ccc(C(=O)NCCC(=O)N2CCC3(CC2)NCCc2[nH]cnc23)cc1C | -6.9 | 1.8 | -4.1 | 10.3 | -6.7
Clc1cccc(Cl)c1/C=N\Nc1nccs1 | -26.4 | 0.7 | -6.1 | 20.8 | -5.8

Screens from PubChem BioAssay.
